Laboratory results from ChEMBL document CHEMBL4354813, “Design, Synthesis, and Pharmacological Evaluation of Potent Positive Allosteric Modulators of the Glucagon-like Peptide-1 Receptor (GLP-1R)” (J Med Chem, 2020).
Calls of active or inactive are those of the source. The rule behind the calls is not given here.

How the values were obtained:
HEK293 = test: Effect on cAMP accumulation in parental HEK293 cells incubated for 30 mins by HTRF cAMP assay; assay type: functional, cell-based; conditions: Homo sapiens
[1] = molecular target: Glucagon-like peptide 1 receptor (Homo sapiens, UniProt P43220); test: Activity at human GLP-1R expressed in PSC-HEK293 cells incubated for 30 mins by HTRF cAMP assay; assay type: functional, cell-based
Sequence of Glucagon-like peptide 1 receptor (P43220 whole entry): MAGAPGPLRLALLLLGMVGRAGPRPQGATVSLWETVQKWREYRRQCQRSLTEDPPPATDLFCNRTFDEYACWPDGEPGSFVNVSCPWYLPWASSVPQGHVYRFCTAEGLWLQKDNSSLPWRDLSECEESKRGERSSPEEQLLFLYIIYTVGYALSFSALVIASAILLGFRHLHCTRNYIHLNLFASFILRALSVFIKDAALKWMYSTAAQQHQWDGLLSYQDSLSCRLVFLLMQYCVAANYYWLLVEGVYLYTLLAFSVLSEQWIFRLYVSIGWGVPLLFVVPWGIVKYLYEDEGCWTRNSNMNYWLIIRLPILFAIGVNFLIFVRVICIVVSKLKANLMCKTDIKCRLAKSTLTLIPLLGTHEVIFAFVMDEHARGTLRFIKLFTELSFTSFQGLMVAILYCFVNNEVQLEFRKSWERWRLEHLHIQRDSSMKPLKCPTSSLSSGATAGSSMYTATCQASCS

[2] = molecular target: T1, Gastric inhibitory polypeptide receptor (Homo sapiens) (UniProt P48546); test: Activity at human GIPR expressed in PSC-HEK293 cells incubated for 30 mins by HTRF cAMP assay; assay type: functional, cell-based
T1 sequence (whole entry): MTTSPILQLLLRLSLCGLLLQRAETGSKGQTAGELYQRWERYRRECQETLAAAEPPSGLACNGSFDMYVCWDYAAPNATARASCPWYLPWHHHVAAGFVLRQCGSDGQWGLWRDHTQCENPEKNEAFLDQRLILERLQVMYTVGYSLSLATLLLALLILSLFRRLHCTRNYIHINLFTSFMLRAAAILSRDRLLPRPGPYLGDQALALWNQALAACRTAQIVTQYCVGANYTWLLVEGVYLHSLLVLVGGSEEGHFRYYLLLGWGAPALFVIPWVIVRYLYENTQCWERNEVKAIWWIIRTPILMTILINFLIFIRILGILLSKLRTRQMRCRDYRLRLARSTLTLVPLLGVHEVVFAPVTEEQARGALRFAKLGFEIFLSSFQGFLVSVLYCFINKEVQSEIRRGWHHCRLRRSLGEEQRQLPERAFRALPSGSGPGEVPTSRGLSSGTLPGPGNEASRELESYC

Rattus norvegicus [3] = species on record: Rattus norvegicus; test: Improvement in 10 nM GLP1(9-36)NH2-mediated glucose-stimulated insulin secretion in dispersed rat pancreatic islets at 10 uM incubated for 2 hrs by ELISA; assay type: functional
Summary of the method: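 Dispersed islets from male Sprague Dawley rats (collagenase digestion, Histopaque purification, Accutase dispersal, cultured up to 4 days). Pre-incubated 1 h in Krebs-Ringer with 5.6 mM glucose, then 2 h at 37 °C with 15 mM glucose, ±10 nM GLP1(9-36)NH2, ±compound 10 µM, DMSO vehicle; insulin by HTRF ELISA as % of total, n-fold vs control; N≥9.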

Rattus norvegicus [4] = species on record: Rattus norvegicus; test: Improvement in 10 nM GLP1(9-36)NH2-mediated glucose-stimulated insulin secretion in dispersed rat pancreatic islets at 10 uM incubated for 2 hrs under […] conditions by ELISA; assay type: functional
OATP1B1 = molecular target: T2, OATP1B1 (Homo sapiens, UniProt Q9Y6L6); test: Substrate activity at human OATP1B1 expressed in HEK293 cells assessed as increase in compound uptake at 1 uM incubated up to 15 mins LC-MS/MS analysis relative to control relative to control; assay type: ADME, cell-based; conditions: HEK293 cells expressing human OATP1B1, read-out: FC
T2 sequence (Q9Y6L6 whole entry): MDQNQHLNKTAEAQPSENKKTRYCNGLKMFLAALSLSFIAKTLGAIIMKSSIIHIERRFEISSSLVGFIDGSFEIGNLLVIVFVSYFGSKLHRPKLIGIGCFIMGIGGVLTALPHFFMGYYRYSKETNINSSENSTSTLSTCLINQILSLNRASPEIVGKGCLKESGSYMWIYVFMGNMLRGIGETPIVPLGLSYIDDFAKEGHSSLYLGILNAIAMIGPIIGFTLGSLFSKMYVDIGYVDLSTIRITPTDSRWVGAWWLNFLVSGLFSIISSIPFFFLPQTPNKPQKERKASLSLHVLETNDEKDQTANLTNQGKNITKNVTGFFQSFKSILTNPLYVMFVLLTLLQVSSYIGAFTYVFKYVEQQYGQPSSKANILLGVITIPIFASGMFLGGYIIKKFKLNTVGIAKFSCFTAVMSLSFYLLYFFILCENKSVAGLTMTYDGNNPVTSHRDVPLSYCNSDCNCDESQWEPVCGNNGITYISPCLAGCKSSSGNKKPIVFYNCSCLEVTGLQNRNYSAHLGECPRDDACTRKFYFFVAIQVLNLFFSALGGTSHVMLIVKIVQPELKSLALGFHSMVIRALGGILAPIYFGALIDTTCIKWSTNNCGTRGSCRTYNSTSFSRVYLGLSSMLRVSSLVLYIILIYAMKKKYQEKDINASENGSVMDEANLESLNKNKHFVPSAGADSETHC
Summary of the method: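 HEK-TR cells overexpressing hOATP1B1 or hOATP1B3, run in parallel with control HEK-TR cells, seeded at 1 x 10⁵ cells/well one day before. Time-dependent uptake of 1 μM compound in HBSS at 37 °C, quadruplicates. Uptake stopped with ice-cold buffer, cells washed, lysed and quantified by LC-MS/MS. Uptake ratio calculated against the control cells.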

[5] = Permeability from apical and basolateral in human Caco2/TC7 cells at pH 7.4 in presence of 0.5% BSA; assay type: ADME, cell-based; conditions: caco2/tc7, pH 7.4
[6] = Efflux ratio in human Caco2/TC7 cells at pH 7.4 in presence of 0.5% BSA; assay type: ADME, cell-based; conditions: Caco-2, pH 7.4
Summary of the method: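 Efflux in Caco-2/TC7 cells under isocratic conditions, pH 7.4 and 0.5% BSA in both compartments, compound 2 µM, with and without cyclosporine A as efflux inhibitor; LC-MS/MS analysis.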

[7] = Chemical stability in pH 1.1 buffer; assay type: physicochemical
[8] = Chemical stability in pH 7.4 buffer; assay type: physicochemical
Cytochrome P450 3A4 [9] = molecular target: T3, Cytochrome P450 3A4 (Homo sapiens, UniProt P08684); test: Inhibition of CYP3A4 (unknown origin) using midazolam substrate; assay type: ADME
T3 sequence (P08684 whole entry): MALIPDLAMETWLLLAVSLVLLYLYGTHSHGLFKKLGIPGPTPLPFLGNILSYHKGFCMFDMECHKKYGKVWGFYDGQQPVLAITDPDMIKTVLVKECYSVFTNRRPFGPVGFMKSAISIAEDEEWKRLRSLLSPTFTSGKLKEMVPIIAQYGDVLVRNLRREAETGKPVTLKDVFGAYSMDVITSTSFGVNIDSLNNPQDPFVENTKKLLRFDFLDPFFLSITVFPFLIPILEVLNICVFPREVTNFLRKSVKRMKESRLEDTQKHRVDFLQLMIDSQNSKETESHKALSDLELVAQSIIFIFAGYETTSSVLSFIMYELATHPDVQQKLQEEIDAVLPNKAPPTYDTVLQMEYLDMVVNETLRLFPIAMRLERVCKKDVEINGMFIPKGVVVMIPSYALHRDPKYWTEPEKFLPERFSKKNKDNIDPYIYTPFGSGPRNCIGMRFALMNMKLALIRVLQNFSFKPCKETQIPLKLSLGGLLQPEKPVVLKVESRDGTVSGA

Cytochrome P450 3A4 [10] = molecular target: T3, Cytochrome P450 3A4; test: Inhibition of CYP3A4 (unknown origin) using testosterone as substrate; assay type: ADME
[11] = molecular target: Voltage-gated inwardly rectifying potassium channel KCNH2 (Homo sapiens, UniProt Q12809); test: Inhibition of human ERG by patch clamp assay
Sequence of Voltage-gated inwardly rectifying potassium channel KCNH2 (Q12809 whole entry): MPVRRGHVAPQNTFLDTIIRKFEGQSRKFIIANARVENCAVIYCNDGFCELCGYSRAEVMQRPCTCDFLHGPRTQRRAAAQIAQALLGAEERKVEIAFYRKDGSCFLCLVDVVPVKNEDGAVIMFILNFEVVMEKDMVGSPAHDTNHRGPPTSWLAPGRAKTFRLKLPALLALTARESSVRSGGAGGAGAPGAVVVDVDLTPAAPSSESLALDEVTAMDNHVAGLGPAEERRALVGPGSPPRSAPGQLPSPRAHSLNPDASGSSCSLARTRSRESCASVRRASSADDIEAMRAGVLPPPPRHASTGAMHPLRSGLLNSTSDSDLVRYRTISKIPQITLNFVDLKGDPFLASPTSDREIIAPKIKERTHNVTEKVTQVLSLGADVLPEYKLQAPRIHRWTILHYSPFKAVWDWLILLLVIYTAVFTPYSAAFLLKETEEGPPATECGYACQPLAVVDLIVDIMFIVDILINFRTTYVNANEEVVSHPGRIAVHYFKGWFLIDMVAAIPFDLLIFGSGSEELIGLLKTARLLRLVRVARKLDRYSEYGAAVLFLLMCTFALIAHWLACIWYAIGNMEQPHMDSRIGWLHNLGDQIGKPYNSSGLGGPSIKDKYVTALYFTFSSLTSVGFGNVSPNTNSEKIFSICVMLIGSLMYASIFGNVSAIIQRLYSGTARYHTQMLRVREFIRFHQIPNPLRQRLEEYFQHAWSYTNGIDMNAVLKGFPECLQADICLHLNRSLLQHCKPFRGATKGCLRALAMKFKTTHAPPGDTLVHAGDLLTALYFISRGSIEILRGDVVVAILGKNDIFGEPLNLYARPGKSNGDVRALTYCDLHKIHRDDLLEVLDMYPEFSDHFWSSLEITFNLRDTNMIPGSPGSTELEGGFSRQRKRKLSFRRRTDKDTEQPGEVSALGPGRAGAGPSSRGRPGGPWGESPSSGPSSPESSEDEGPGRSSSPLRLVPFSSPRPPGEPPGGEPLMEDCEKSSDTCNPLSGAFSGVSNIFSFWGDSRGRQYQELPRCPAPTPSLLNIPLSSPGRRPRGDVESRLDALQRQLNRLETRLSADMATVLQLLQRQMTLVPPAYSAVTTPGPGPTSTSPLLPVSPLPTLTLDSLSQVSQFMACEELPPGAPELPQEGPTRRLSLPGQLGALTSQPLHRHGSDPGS

[12] = Stability in mouse plasma by LC-MS/MS analysis; assay type: ADME, cell-free
[13] = Clearance in C57Bl6 mouse at 3 mg/kg, iv administered as single dose measured up to 24 hrs ESI-LC/MS-MS analysis; assay type: ADME, organism-based; conditions: in vivo
Summary of the method: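 Female C57Bl6 mice (n=24) given single 3 mg/kg i.v. in solution (75% water : 25% of 75% Glycoferol/25% Cremophor); plasma sampled at 0.083, 0.25, 0.5, 1, 2, 4, 6, 8, 24 h; heparinized plasma after acetonitrile protein precipitation analysed by ESI-LC/MS-MS (LOQ 5 ng/mL); noncompartmental parameters with linear trapezoidal calculation.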

[14] = Metabolic lability in mouse liver microsomes incubated up to 20 mins by LC-MS/MS analysis
[15] = molecular target: Vasoactive intestinal polypeptide receptor 2 (Homo sapiens) (UniProt P41587); test: Activity at human VIPR expressed in PSC-HEK293 cells incubated for 30 mins by HTRF cAMP assay
Sequence of Vasoactive intestinal polypeptide receptor 2 (Homo sapiens) (P41587 whole entry, looked up): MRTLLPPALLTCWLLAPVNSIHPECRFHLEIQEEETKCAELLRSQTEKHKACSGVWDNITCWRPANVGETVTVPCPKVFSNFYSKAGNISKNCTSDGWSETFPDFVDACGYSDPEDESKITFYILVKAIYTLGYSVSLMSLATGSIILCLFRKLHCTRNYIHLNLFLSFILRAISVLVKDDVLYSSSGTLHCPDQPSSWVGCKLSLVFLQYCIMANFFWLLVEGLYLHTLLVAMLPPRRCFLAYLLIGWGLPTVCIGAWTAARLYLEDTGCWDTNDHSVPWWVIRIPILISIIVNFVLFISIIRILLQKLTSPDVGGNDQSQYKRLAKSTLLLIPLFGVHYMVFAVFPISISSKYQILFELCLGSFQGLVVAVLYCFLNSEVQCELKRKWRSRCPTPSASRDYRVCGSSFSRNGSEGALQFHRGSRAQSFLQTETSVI

[16] = Volume of distribution at steady state in Wistar rat at 3 mg/kg, iv administered as single dose measured up to 24 hrs ESI-LC/MS-MS analysis; conditions: in vivo
Pancreatic islet = test: Inhibition of GLP1(9-36)NH2-mediated glucose-stimulated insulin secretion in dispersed GLP-1(-/-) mouse pancreatic islets at 10 uM incubated for 2 hrs by ELISA; assay type: functional, cell-based

Compound | Activity (HEK293) | Activity [1] | Activity [2] | Activity (Rattus norvegicus [3]) | Activity (Rattus norvegicus [4]) | uptake ratio at 0.25 h, 1 µM (OATP1B1) | permeability [5] [×10⁻⁷ cm/s] | efflux ratio [6] | Stability [7] [%] | Stability [8] [%] | IC50 (Cytochrome P450 3A4 [9]) [µM] | IC50 (Cytochrome P450 3A4 [10]) [µM] | IC50 [11] [µM] | Stability [12] [%] | clearance [13] [mL/min/kg] | metabolized at 20 min [14] [%] | Activity [15] | Vdss [16] [L/kg] | inhibition (Pancreatic islet)
CC(C)(C)OC(=O)n1c2c(c3ccccc31)C[C@H]1C(=O)N3C[C@@H](CC(=O)O)C[C@H]3[C@@H]2N1C(=O)CC1CCC(F)(F)CC1 | inactive | inactive | inactive | Active | inactive | 6 to 22 | 0.18 | 247 | 98 | 99 | > 50 | > 50 | > 30 | 98 | 109 | 5 | inactive | 2.29 | –
CC(O)CCN1C[C@H]2c3c(c4ccccc4n3C(=O)OC(C)(C)C)C[C@@H](C1=O)N2C(=O)CC1CCC(F)(F)CC1 (stereo partly drawn) | inactive | inactive | inactive | – | – | – | – | – | – | – | – | – | – | – | – | – | inactive | – | Active
